Laboratory results taken from ChEMBL document CHEMBL1158116, “Prenylated flavonoids from the root bark of Berchemia discolor, a Tanzanian medicinal plant” (2006).
≈ marks a conversion by molar mass, not a printed value. Calls of active or inactive are those of the source. The calls are words filed in the database; no cut-off is given here.

Legend:
LNCaP [1] = assay: Cytotoxicity against human LNCAP cells; type: functional; details: read-out: ED50 (the source's name)
In short: (§1)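 Panel of three human cancer lines (Lu1, LNCaP, MCF-7). Cytotoxicity expressed as ED50 in µg/mL.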

Lu1 [2] = assay: Cytotoxicity against human Lu1 cells; type: functional; details: read-out: ED50 (the source's name); in short: as §1
MCF7 [3] = assay: Cytotoxicity against human MCF7 cells; type: functional; details: read-out: ED50 (the source's name); in short: as §1
Lu1 [4] = assay: Inhibition of human Lu1 cells propagated in hollow fibers via subcutaneous site of immunodeficient NCr nu/nu mouse at 10 to 40 mg/kg, ip once daily after 7 days of implantation; type: functional, organism-based
In short: (§2)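 In vivo hollow fiber model in immunodeficient mice. Fibers loaded with Lu1, LNCaP or MCF-7 cells were implanted subcutaneously or intraperitoneally. Vehicle or drug was given ip once daily at 10, 20 or 40 mg/kg on days 3-6 after implantation. Mice were sacrificed on day 7, and fibers were retrieved and analysed for growth inhibition versus vehicle.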

MCF7 [5] = assay: Inhibition of human MCF7 cells propagated in hollow fibers via subcutaneous site of immunodeficient NCr nu/nu mouse at 10 to 40 mg/kg, ip once daily after 7 days of implantation; type: functional, organism-based; in short: as §2
LNCaP [6] = assay: Inhibition of human LNCAP cells propagated in hollow fibers via intraperitoneal site of immunodeficient NCr nu/nu mouse at 10 to 40 mg/kg, ip once daily after 7 days of implantation relative to control; type: functional; details: dose mg/kg 10-40; in short: as §2

## CC1(C)C=Cc2c(cc(O)c3c2OCC(c2cc4c(cc2O)OCO4)C3=O)O1 (racemic) [DISCOLORANONE A]
LNCaP [1]
  EC50: > 5 µg/mL
Lu1 [2]
  EC50: > 5 µg/mL
MCF7 [3]
  EC50: > 5 µg/mL

## COc1ccc([C@]2(O)COc3c(ccc4c3C=CC(C)(C)O4)C2)c(O)c1
LNCaP [1]
  EC50: > 5 µg/mL
Lu1 [2]
  EC50: > 5 µg/mL
MCF7 [3]
  EC50: > 5 µg/mL

## COc1ccc(C2COc3c(ccc4c3C=CC(C)(CCC=C(C)C)O4)C2)c(O)c1 (stereo not given) [HEMINITIDULAN]
LNCaP [1]
  EC50: > 5 µg/mL
Lu1 [2]
  EC50: > 5 µg/mL
MCF7 [3]
  EC50: > 5 µg/mL

## COc1ccc([C@H]2COc3cc4c(c(O)c3C2=O)C=CC(C)(CCC=C(C)C)O4)c(O)c1O (stereo partly drawn) [(3S)-ISODISCOLORANONE B]
LNCaP [1]
  EC50: > 5 µg/mL
Lu1 [2]
  EC50: > 5 µg/mL
MCF7 [3]
  EC50: > 5 µg/mL

## CC(C)=CCCC1(C)C=Cc2c(ccc3c2OCC(c2cc4c(cc2O)OCO4)C3)O1 (stereo not given) [NITIDULAN]
LNCaP [1]
  EC50: > 5 µg/mL
Lu1 [2]
  EC50: > 5 µg/mL
MCF7 [3]
  EC50: > 5 µg/mL

## CC1(C)C=Cc2c(c(O)cc3c2OCC(c2cc4c(cc2O)OCO4)C3)O1 (stereo not given) [LEIOCINOL]
LNCaP [1]
  EC50: > 5 µg/mL
Lu1 [2]
  EC50: > 5 µg/mL
MCF7 [3]
  EC50: > 5 µg/mL

## C=C(CO)[C@H]1Cc2c(ccc3c2O[C@@H]2COc4cc(OC)c(OC)cc4[C@]2(O)C3=O)O1 [DABINOL]
LNCaP [1]
  EC50: 5.4 µg/mL (≈ 12.7 µM)
Lu1 [2]
  EC50: 3.1 µg/mL (≈ 7.27 µM)
MCF7 [3]
  EC50: 13.1 µg/mL (≈ 30.7 µM)

## CC1(C)C=Cc2c(ccc3c2OCC2c4cc5c(cc4OC32)OCO5)O1 (stereo not given) [LEIOCARPIN]
LNCaP [1]
  EC50: > 5 µg/mL
Lu1 [2]
  EC50: > 5 µg/mL
MCF7 [3]
  EC50: > 5 µg/mL

## CC1(C)C=Cc2c(ccc3c2OCC(c2cc4c(cc2O)OCO4)C3)O1 (stereo not given) [LEIOCIN]
LNCaP [1]
  EC50: > 5 µg/mL
Lu1 [2]
  EC50: > 5 µg/mL
MCF7 [3]
  EC50: > 5 µg/mL

## CC1(C)C=Cc2c(cc3c(c2O)C(=O)[C@@H](c2cc4c(cc2O)OCO4)CO3)O1 [(3S)-ISODISCOLORANONE A]
LNCaP [1]
  EC50: > 5 µg/mL
Lu1 [2]
  EC50: > 5 µg/mL
MCF7 [3]
  EC50: > 5 µg/mL

## COc1ccc([C@H]2COc3c(ccc4c3C=CC(C)(CCC=C(C)C)O4)C2)c(O)c1O (stereo not given in full) [NITIDULIN]
Lu1 [4]
  Activity: inactive
MCF7 [5]
  Activity: inactive
LNCaP [1]
  EC50: 4.1 µg/mL (≈ 9.7 µM)
Lu1 [2]
  EC50: 4.2 µg/mL (≈ 9.94 µM)
LNCaP [6]
  inhibition (INH): 49%
MCF7 [3]
  EC50: 3.5 µg/mL (≈ 8.28 µM)

## C=C(CO)[C@H]1Cc2c(ccc3c2O[C@@H]2COc4cc(OC)c(OC)cc4[C@@H]2C3=O)O1 [AMORPHIGENIN]
LNCaP [1]
  EC50: 7.9 µg/mL (≈ 19.2 µM)
Lu1 [2]
  EC50: 4.8 µg/mL (≈ 11.7 µM)
MCF7 [3]
  EC50: > 20 µg/mL

## CC1(C)C=Cc2c(c(O)cc3c2OC[C@@H]2c4cc5c(cc4O[C@H]32)OCO5)O1
LNCaP [1]
  EC50: > 5 µg/mL
Lu1 [2]
  EC50: > 5 µg/mL
MCF7 [3]
  EC50: > 5 µg/mL

## COc1ccc([C@H]2COc3c4c(cc(O)c3C2=O)OC(C)(CCC=C(C)C)C=C4)c(O)c1O (stereo not given in full) [DISCOLORANONE]
LNCaP [1]
  EC50: 6.4 µg/mL (≈ 14.1 µM)
Lu1 [2]
  EC50: 9.6 µg/mL (≈ 21.2 µM)
MCF7 [3]
  EC50: 3.6 µg/mL (≈ 7.96 µM)
